Among the data in ChEMBL document CHEMBL1268863, “Bioactive Cycloperoxides Isolated from the Puerto Rican Sponge Plakortis halichondrioides” (J Nat Prod, 2010) are Activity and IC50 values, retold here.

The subject of assay [1] is DU-145. Description: Cytotoxicity against human DU145 cells at 10 uM after 48 hrs […]. The format is functional.
The test system of the next assay is Plasmodium falciparum. As to the kind of experiment: Antimicrobial activity against chloroquine-resistant Plasmodium falciparum W2. The format is functional, organism-based. In a few lines: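 Chloroquine-resistant W2 strain tested, with chloroquine as positive control; IC50 reported in µg/mL.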
Assay [2] deals with DU-145. Description: Cytotoxicity against human DU145 cells after 48 hrs by MTT assay. It is filed as functional, cell-based. The settings on record: DU-145, 48 h. In a few lines: (§1)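 Cells cultured in RPMI-1640 or DMEM with 10% FBS and penicillin/streptomycin at 37 °C, 5% CO2, then seeded at 5,000/well and left overnight. Compound given at 0.1, 0.5, 1, 5, 10, 20 and 50 µM for 48 h with a DMSO vehicle control. Viability read by MTS formazan absorbance at 490 nm, in quadruplicate, and IC50 derived from the dose series.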

In assay [3] the test system is A2058. Description: Cytotoxicity against human A2058 cells after 48 hrs by MTT assay. The format is functional, cell-based. The settings on record: A2058, 48 h. In a few lines:
as §1
A general note: Tetrazolium dyes change colour on reduction, which living cells bring about.

Assay [4] concerns A2058. Description: Cytotoxicity against human A2058 cells at 10 uM after 48 hrs […]. It is filed as functional.
For assay [5], the system named is Mycobacterium tuberculosis. Description: Antimycobacterial activity Mycobacterium tuberculosis H37Rv. It is filed as functional, organism-based.

In brackets after ≈: the same amount, converted by molar mass. Bounds are passed on as bounds.

A word on the IC50: it is the concentration needed to halve the response being measured. With `CCCCCCCCCCCCCCCC[C@]1(C)C[C@@](C)(CC(=O)OC)OO1`, the Activity in the assay with DU-145 [1] came out at 38%; with A2058 [4], 69%. In addition, the IC50 in the assay on Plasmodium falciparum was above 10 µg/mL; in the assay with DU-145 [2], 8 µM; in the assay on A2058 [3], above 10 µM.
For `CCCCCCCCCCCCCCCC[C@@](C)(O)C[C@](C)(O)CC(=O)OC` the same measures were 81%, 79%, above 10 µg/mL, above 10 µM and above 10 µM.
With `CCCCCCCCCCCCCCCC[C@]1(C)C[C@@](C)(O)CC(=O)O1`, the Activity is listed as 102% in the assay on DU-145 [1] and 60% with A2058 [4]. In addition, the IC50 in the assay on Plasmodium falciparum is above 10 µg/mL; in the assay with DU-145 [2], above 10 µM; with A2058 [3], above 10 µM; in assay [5], 30 µg/mL (≈ 81.4 µM).
As to `CCCCCCCCCCCCCCCC[C@@](C)(O)C[C@]1(C)OC(=O)C[C@@H]1O`, the Activity turned out to be 79% in the assay with DU-145 [1] and 75% in the assay with A2058 [4]. Also, the IC50 was 0.6 µg/mL (≈ 1.51 µM) with Plasmodium falciparum, 24 µM with DU-145 [2], 24 µM in the assay on A2058 [3] and 13 µg/mL (≈ 32.6 µM) in assay [5].
Take `CCCCCCCCCCCCCCCC[C@]1(C)C[C@]2(C)OC(=O)C[C@@H]2OO1`: the Activity turned out to be 13% in the assay with DU-145 [1] and 8% with A2058 [4]. The IC50 with Plasmodium falciparum stood at 0.3 µg/mL (≈ 0.756 µM); with DU-145 [2], 2 µM; in the assay with A2058 [3] it was 0.8 µM; in assay [5], 68 µg/mL (≈ 171 µM).
For the molecule `C[C@@](O)(CCCCCCCCCc1ccc(O)cc1)C[C@]1(C)OC(=O)C[C@@H]1O`, the Activity in the assay with DU-145 [1] came to 95%; with A2058 [4] it was 81%. In addition, the half-inhibitory concentration (IC50) was 7 µg/mL (≈ 17.8 µM) with Plasmodium falciparum, above 10 µM with DU-145 [2] and above 10 µM with A2058 [3].
As to `CC/C=C/C=C/C=C/CCCCCCCC[C@]1(C)C[C@@](C)(CC(=O)OC)OO1` [EPIPLAKINIC ACID F METHYL ESTER], the Activity with DU-145 [1] is 92%; with A2058 [4], 86%. The half-inhibitory concentration (IC50) was 4 µg/mL (≈ 10.2 µM) in the assay with Plasmodium falciparum, above 10 µM in the assay with DU-145 [2], above 10 µM in the assay with A2058 [3] and 62 µg/mL (≈ 158 µM) in assay [5].
For the molecule `CC/C=C/C=C/C=C/CCCCCCCC[C@@]1(C)C[C@](C)(CC(=O)O)OO1` [EPIPLAKINIC ACID F], the Activity with DU-145 [1] was determined as 15%; in the assay on A2058 [4] it was 51%. Further, the concentration for half-maximal inhibition (IC50) is 3 µg/mL (≈ 7.92 µM) in the assay with Plasmodium falciparum, 1 µM in the assay with DU-145 [2], above 10 µM in the assay on A2058 [3] and 92 µg/mL (≈ 243 µM) in assay [5].
`C[C@]1(CC(=O)O)C[C@@](C)(CCCCCCCCC(=O)O)OO1` [EPIPLAKINIDIOIC ACID]: the Activity is reported as 31% in the assay on DU-145 [1] and 23% in the assay on A2058 [4]. The IC50 turned out to be 0.3 µg/mL (≈ 0.948 µM) in the assay with Plasmodium falciparum, 4 µM in the assay with DU-145 [2] and 3 µM in the assay on A2058 [3].
In the case of `C[C@@]1(CCCCCCCCCc2ccc(O)cc2)C[C@]2(C)OC(=O)C[C@@H]2OO1` [PLAKORTOLIDE F], the Activity in the assay on DU-145 [1] is on record as 62%; in the assay with A2058 [4], 71%. Moreover, the IC50 in the assay with DU-145 [2] is above 10 µM; in the assay with A2058 [3], above 10 µM; in assay [5], 59 µg/mL (≈ 151 µM).
In the case of `CC/C=C/C=C/C=C/CCCCCCCC[C@]1(C)C[C@]2(C)OC(=O)C[C@@H]2OO1` [PLAKORTOLIDE J], the Activity is recorded as 112% in the assay with DU-145 [1] and 106% in the assay on A2058 [4]. Further, the IC50 is above 10 µg/mL in the assay on Plasmodium falciparum, above 10 µM in the assay on DU-145 [2], above 10 µM with A2058 [3] and 71 µg/mL (≈ 182 µM) in assay [5].
